Measured values gathered from unrelated publications.
Target: 3-phosphoinositide-dependent protein kinase 1 (PDPK1, Homo sapiens, UniProt O15530)
Sequence (O15530 1-556, as in one of the studies): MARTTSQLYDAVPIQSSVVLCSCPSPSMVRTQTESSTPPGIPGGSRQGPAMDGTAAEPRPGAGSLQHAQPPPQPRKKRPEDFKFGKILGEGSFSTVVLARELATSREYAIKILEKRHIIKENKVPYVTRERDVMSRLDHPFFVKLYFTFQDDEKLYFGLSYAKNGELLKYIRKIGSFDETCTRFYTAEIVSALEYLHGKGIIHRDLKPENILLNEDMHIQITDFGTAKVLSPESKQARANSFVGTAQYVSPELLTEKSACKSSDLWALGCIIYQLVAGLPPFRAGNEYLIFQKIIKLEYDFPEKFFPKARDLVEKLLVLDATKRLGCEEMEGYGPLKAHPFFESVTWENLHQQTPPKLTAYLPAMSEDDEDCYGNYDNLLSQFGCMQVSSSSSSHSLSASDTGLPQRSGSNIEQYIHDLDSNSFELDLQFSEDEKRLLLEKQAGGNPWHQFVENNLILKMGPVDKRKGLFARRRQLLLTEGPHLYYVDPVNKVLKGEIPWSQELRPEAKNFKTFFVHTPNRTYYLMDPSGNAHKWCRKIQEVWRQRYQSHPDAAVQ

N#Cc1ccc(NC(=O)Nc2ccccc2)cc1  remaining binding (cell-free assay, competition with immobilised ligand; 25 µM): 100%
C=CC(=O)N1CCC([C@@H]2CCNc3c(C(N)=O)c(-c4ccc(Oc5ccccc5)cc4)nn32)CC1  inhibition (enzyme activity, inhibitor; 1 µM): 18%
CC(C)S(=O)(=O)c1ccc2nccc(Nc3ccc4sc(C5CCCC5)nc4c3)c2c1  activity vs control (enzyme activity, inhibitor; 1 µM): 118%
CN1CCN(C(=O)c2ccc(NC(=O)Nc3ccc(N(C)c4ccnc(Nc5ccc(CS(C)(=O)=O)cc5)n4)cc3)cc2)CC1  remaining binding (binding; 1 µM): 68%
CCCCC(=O)Nc1ccc(-c2ccc3ncn(CCC)c(=O)c3c2)cn1  remaining binding (binding, competition with immobilised ligand; 0.5 µM): 100%
C#Cc1cnc(Nc2ccnc(CO)c2)nc1Nc1ccccc1S(C)(=O)=NC#N (centres unmarked)  remaining signal (cell-free assay; 1 µM): 100%
Cc1cc(O)c(-c2ccc([C@@H](C)CN(C)C)cc2)c2c1[nH]c(=O)c1sccc12  inhibition (enzyme activity, inhibitor; 0.1 µM): 4.15%
C1=C/COCc2cc(ccc2OCCN2CCCC2)Nc2nccc(n2)-c2cccc(c2)COC/1  remaining binding (binding; 0.1 µM): 100%
CO[C@@H]1[C@H](N(C)C(=O)c2ccccc2)C[C@H]2O[C@]1(C)n1c3ccccc3c3c4c(c5c6ccccc6n2c5c31)C(=O)NC4  inhibition (enzyme activity, inhibitor; 1 µM): 73%
C[C@H]1CC[C@H](n2c3cnccc3c3cnc(Nc4ccc5c(n4)CCN(C(=O)CO)C5)nc32)CC1  remaining signal (cell-free assay; 1 µM): 100%
COc1ccc2oc(-c3ccc4nc(N)oc4c3)c/c(=N\c3ccccc3NC(=O)CCN)c2c1  remaining binding (binding; 1 µM): 100%
